Data on 31 compounds can be found in ChEMBL document CHEMBL4371051, “Synthesis and SAR of novel capsazepine analogs with significant anti-cancer effects in multiple cancer types” (Bioorg Med Chem, 2019).

Calls of active or inactive are those of the source. The rule behind the calls is not given here.

In series [1] the test system is HeLa. Kind of series: Antiproliferative activity against human HeLa cells after 24 hrs by cell titer 96 aqueous non-radioactive cell proliferation assay. The format is functional, cell-based. The essentials:
(§1)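 Cells kept in high-glucose DMEM with 10% FBS and 1% penicillin/streptomycin at 37°C, 5% CO2. They were exposed for 24 h to compound in serum-free DMEM, with final EtOH ≤0.1% (ethanol stocks made fresh). Viability was read by MTS absorbance against vehicle-treated controls; n=4 per group.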

Series [2] in a line: Toxicity in athymic nude mouse xenografted with human HeLa cells assessed as effect on respiration at 40 ug, administered intra-tumorally every day for 14 days. The conditions noted are these: in vivo, other, 336 h.
Series [3] can be described thus: Toxicity in athymic nude mouse xenografted with human HeLa cells assessed as effect on adjacent non-malignant tissues at 40 ug, administered intra-tumorally every day for 14 days. The following applies: in vivo, other, 336 h.
Series [4] can be described thus: Toxicity in athymic nude mouse xenografted with human HeLa cells assessed as effect on motor functions at 40 ug, administered intra-tumorally every day for 14 days. The conditions noted are these: in vivo, other, 336 h.
For series [5], the system named is MDA-MB-231. Kind of series: Antiproliferative activity against human MDA231 cells after 24 hrs by cell titer 96 aqueous non-radioactive cell proliferation assay. It is filed as functional, cell-based. The following applies: MDA-MB-231, 24 h. The essentials: as §1
Series [6] has as its target Transient receptor potential cation channel subfamily V member 1 (Homo sapiens) (UniProt Q8NER1). Kind of series: Agonist activity at TRPV1 (unknown origin) expressed in CHO cells assessed as increase in calcium influx by Calcium 6 dye-based FLIPR assay. It is filed as cell-based. The essentials: (§2)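 CHO cells stably overexpressing TRPV1, grown at 37°C in 5% CO2. 9x10³ cells per well, loaded with Calcium 6 dye for 2 h. Dose-response curves were run, then compounds at 1 μM were compared with 100 nM capsaicin as the positive control and 1 μM CPZ as the negative control. Calcium influx was read as the change in fluorescence at 535 nm; n=3 per group.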

For series [7], the system named is NCI-H460. Kind of series: Antiproliferative activity against human NCI-H460 cells after 24 hrs by cell titer 96 aqueous non-radioactive cell proliferation assay. It is filed as functional, cell-based. The following applies: NCI-H460, 24 h. Put shortly:
as §1

Series [8] has as its system PC-3. Kind of series: Antiproliferative activity against human PC3 cells after 24 hrs by cell titer 96 aqueous non-radioactive cell proliferation assay. The following applies: PC-3, 24 h. The format is functional, cell-based. Put shortly: as §1
The test system of series [9] is HSC-3. Kind of series: Antiproliferative activity against human HSC3 cells after 24 hrs by cell titer 96 aqueous non-radioactive cell proliferation assay. The format is functional, cell-based. The following applies: HSC-3, 24 h. Put shortly: as §1
Series [10] relates to HeLa. Kind of series: Antitumor activity against human HeLa cells xenografted in athymic nude mouse assessed as tumor volume at 40 ug, administered intra-tumorally every day for 14 days (reference value: 562 mm3). The format is functional.
Series [11] is described as follows: Toxicity in athymic nude mouse xenografted with human HeLa cells assessed as effect on mobility at 40 ug, administered intra-tumorally every day for 14 days. The following applies: in vivo, other, 336 h.
A short description of series [12]: Toxicity in athymic nude mouse xenografted with human HeLa cells assessed as effect on neurological function at 40 ug, administered intra-tumorally every day for 14 days. The conditions noted are these: in vivo, other, 336 h.
Series [13] can be described thus: Toxicity in athymic nude mouse xenografted with human HeLa cells assessed as decrease in body weight at 40 ug, administered intra-tumorally every day for 14 days. The following applies: in vivo, other, 336 h.
The target of series [14] is Transient receptor potential cation channel subfamily V member 1 (Homo sapiens) (UniProt Q8NER1). Kind of series: Antagonist activity at TRPV1 (unknown origin) expressed in CHO cells assessed as inhibition of capsaicin-induced increase in calcium influx at 1 uM pretreated before 100 nM capsaicin addition by Calcium 6 dye-based FLIPR assay. It is filed as cell-based. Put shortly: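 CHO-TRPV1 cells, 9x10³ per well, loaded with Calcium 6 dye for 2 h. Cells were pretreated with 1 μM compound, then challenged with 100 nM capsaicin. TRPV1 inhibition was judged from the change in fluorescence at 535 nm.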

The subject of series [15] is HeLa. Kind of series: Potency index, ratio of capsazepine IC50 to compound IC50 for antiproliferative activity against human HeLa cells. It is filed as functional.
Series [16] concerns the target Transient receptor potential cation channel subfamily V member 1 (Homo sapiens) (UniProt Q8NER1). Kind of series: Agonist activity at TRPV1 (unknown origin) expressed in CHO cells assessed as increase in calcium influx at 1 uM by Calcium 6 dye-based FLIPR assay. The format is cell-based. The essentials:
as §2

Sequence of Transient receptor potential cation channel subfamily V member 1 (Homo sapiens) (Q8NER1 whole entry): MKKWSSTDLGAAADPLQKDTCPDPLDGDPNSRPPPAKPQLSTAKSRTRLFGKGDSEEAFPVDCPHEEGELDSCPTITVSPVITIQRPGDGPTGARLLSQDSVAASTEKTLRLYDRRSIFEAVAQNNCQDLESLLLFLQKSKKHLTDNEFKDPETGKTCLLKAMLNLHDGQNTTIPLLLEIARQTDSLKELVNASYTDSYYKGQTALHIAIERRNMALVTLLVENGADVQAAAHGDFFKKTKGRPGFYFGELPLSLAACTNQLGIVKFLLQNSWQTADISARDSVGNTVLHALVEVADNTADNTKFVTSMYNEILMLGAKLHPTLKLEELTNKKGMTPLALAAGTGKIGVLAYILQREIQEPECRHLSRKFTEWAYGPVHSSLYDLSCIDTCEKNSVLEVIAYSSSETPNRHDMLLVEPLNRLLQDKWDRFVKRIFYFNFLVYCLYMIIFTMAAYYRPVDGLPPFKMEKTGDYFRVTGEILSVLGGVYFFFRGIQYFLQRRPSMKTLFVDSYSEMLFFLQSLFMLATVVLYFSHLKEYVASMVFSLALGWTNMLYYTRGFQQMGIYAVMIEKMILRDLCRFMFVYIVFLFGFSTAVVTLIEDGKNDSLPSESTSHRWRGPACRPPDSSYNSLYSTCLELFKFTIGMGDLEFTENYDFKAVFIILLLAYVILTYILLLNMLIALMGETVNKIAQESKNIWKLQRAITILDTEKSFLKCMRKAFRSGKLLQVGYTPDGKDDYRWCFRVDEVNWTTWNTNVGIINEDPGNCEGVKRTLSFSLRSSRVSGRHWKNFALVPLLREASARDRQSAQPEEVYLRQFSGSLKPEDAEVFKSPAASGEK

Consider `Oc1cc2c(cc1O)CN(C(=S)NCCc1ccc(Cl)cc1Cl)CC2`, for which, in series [1], the IC50 was determined as 30 µM. `Oc1cc2c(cc1O)C(c1ccccc1)N(C(=S)NCCc1ccccc1)CC2` (configuration not stated): in series [1], the IC50 turned out to be 25 µM.

Turning to `Oc1ccc2c(c1)CN(C(=S)NCCc1ccc(Cl)cc1)CCC2`, the IC50 in [1] stood at 50 µM. As for `Oc1cc2c(cc1O)CN(C(=S)NCCc1ccccc1)CC2`, the IC50 in series [1] worked out at 25 µM.

With `COc1ccc2c(c1)CN(C(=S)NCCc1ccc(Cl)cc1)CCC2`, the IC50 in series [1] is above 100 µM. Same read-out and setting: in the case of `O=C(NCCc1ccc(Cl)cc1)N1CCc2cc(O)c(O)cc2C1` it was 15 µM. The same measure, in the same setting: with `Oc1ccc2c(c1)CCCN(C(=S)NCCc1ccc(Cl)cc1)C2` the figure was 65 µM; with `COc1ccc(CCNC(=S)N2CCc3cc(O)c(O)cc3C2)cc1`, above 100 µM. As to `Oc1cc2c(cc1O)C(c1ccccc1)N(C(=S)NCCc1ccc(Cl)cc1)CC2` (configuration not stated), the IC50 in series [1] is below 5 µM. On to `Oc1cc2c(cc1O)C(c1ccccc1)N(C(=S)NCCc1ccc(F)cc1)CC2` (configuration not stated), for which, in [1], the IC50 is 17 µM.

As to `CC(C)C1c2cc(O)c(O)cc2CCN1C(=S)NCc1ccccc1` (configuration not stated), the IC50 in series [1] was 35 µM. For `COc1ccc(CCNC(=S)N2CCc3cc(O)c(O)cc3C2c2ccccc2)cc1` (configuration not stated), the IC50 in series [1] amounted to 24 µM. `Oc1cc2c(cc1O)CN(C(=S)NCCc1ccc(Cl)cc1)CCC2` [CAPSAZEPINE]: the IC50 in series [1] amounted to 30 µM. Turning to `CN(CCc1ccc(O)c(O)c1)C(=O)NCCc1ccc(Cl)cc1`, the IC50 in series [1] was above 30 µM. With `COc1cc2c(cc1OC)CN(C(=S)NCCc1ccc(Cl)cc1)CC2`, the IC50 in series [1] was above 100 µM.

In the case of `CN(Cc1ccc(O)c(O)c1)C(=S)NCCc1ccc(Cl)cc1`, the IC50 in series [1] is above 100 µM. `CC(C)C1c2cc(O)c(O)cc2CCN1C(=S)NCCc1ccc(Cl)cc1Cl` (configuration not stated): in series [1], the IC50 worked out at 46 µM.

With `COc1cc2c(cc1OC)CN(C(=O)NCCc1ccc(Cl)cc1)CC2`, in series [1], the IC50 was above 100 µM. On the same count and under the same terms, with `CC(C)C1c2cc(O)c(O)cc2CCN1C(=S)NCCc1ccccc1` (configuration not stated) the figure was 67 µM; with `CN(Cc1ccc(O)c(O)c1)C(=O)NCCc1ccc(Cl)cc1`, 30 µM. On the same count and under the same terms, with `Oc1cc2c(cc1O)C(c1ccccc1)N(C(=S)NCCc1ccc(Cl)cc1Cl)CC2` (configuration not stated) the figure was 20 µM; with `COc1ccc(CN(C)C(=O)NCCc2ccc(Cl)cc2)cc1OC`, above 30 µM. As to `Oc1cc2c(cc1O)CN(C(=S)NCCc1ccc(Cl)cc1)CC2`, the IC50 in series [1] is below 10 µM; in series [5], 5 µM; in [7], 23 µM; in series [8] it was 13 µM; in series [9], 20 µM. Moreover, the Activity entry is “Non-Toxic” in series [2]; “Non-Toxic” in [3]; “Non-Toxic” in series [4]; “Dose-dependent effect” in series [6]; 351 mm3 in series [10]; “Non-Toxic” in series [11]. Besides, the Activity entry in series [12] and in series [13] was “Non-Toxic” each time. In the case of `Oc1cc2c(cc1O)CN(C(=S)NCc1ccccc1)CC2`, in series [1], the IC50 was above 100 µM. In the case of `CN(CCc1ccc(O)c(O)c1)C(=S)NCCc1ccc(Cl)cc1`, the IC50 in series [1] came out at 30 µM. Still for that read-out and setting: with `Oc1cc2c(cc1O)CN(C(=S)NCCc1ccc(Cl)cc1)C2` the figure was 85 µM; with `CC(C)C1c2cc(O)c(O)cc2CCN1C(=S)NCCc1ccc(F)cc1` (configuration not stated), 28 µM; with `CC(C)C1c2cc(O)c(O)cc2CCN1C(=S)NCCc1ccc(Cl)cc1` (configuration not stated), 55 µM.

Turning to `Oc1cc2c(cc1O)CN(C(=S)NCCc1ccc(F)cc1)CC2`, in [1], the IC50 was found to be 25 µM. On to `Oc1cc2c(cc1O)C(c1ccccc1)N(C(=S)NCc1ccccc1)CC2` (configuration not stated), for which the IC50 in series [1] is below 5 µM; in [5] it was 32 µM; in [7] it was 42 µM; in series [8] it was 2.5 µM; in series [9], 2 µM. Also, the Activity entry is given as “Non-Toxic” in series [2]; “Non-Toxic” in series [3]; “Non-Toxic” in series [4]; 283 mm3 in series [10]; “Non-Toxic” in series [11]; “Non-Toxic” in series [12]. The Activity entry in series [13] is “Non-Toxic”. The inhibition result in series [14] was “inactive”. Moreover, in series [15], the “Ratio IC50” value is recorded as 6. For the same compound, the outcome in series [16] was inactive. In the case of `COc1ccc2c(c1)CCCN(C(=S)NCCc1ccc(Cl)cc1)C2`, the IC50 in [1] is above 100 µM.
